ChEMBL document CHEMBL1125797, “Synthesis, characterization and myocardial uptake of cationic bis(arene)technetium(I) complexes” (J Med Chem, 1991)

What was measured:
Rattus norvegicus [1] = experiment: Biodistribution of compound in rat bone at 90 min after intravenous administration; assay type: ADME, organism-based, Bone element; details: in vivo, 1.5 h
How it was run: (§1)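 Time course in Sprague-Dawley rats after lateral tail-vein injection of the 99mTc complex in normal saline (~12.5 μCi/mL) at ~25 μCi/kg. Tissues were sampled at the stated times, washed with saline, blotted, weighed and γ-counted to give percent injected dose per g. Values are averages of male and female rats.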

Rattus norvegicus [2] = experiment: Biodistribution of compound in rat eye at 360 min after intravenous administration; assay type: ADME, organism-based; details: in vivo, 6 h; how it was run: as §1
Rattus norvegicus [3] = experiment: Biodistribution of compound in rat muscle at 360 min after intravenous administration; assay type: ADME, organism-based, Muscle tissue; details: in vivo, 6 h
How it was run: (§2)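 Rats received the 99mTc complex in normal saline (~12.5 μCi/mL) by lateral tail vein injection at ~25 μCi/kg and were killed by cervical dislocation at the stated time. Tissues were washed with saline, blotted, weighed and γ-counted to give percent injected dose/g. Time-course values are averages of male and female rats.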

Rattus norvegicus [4] = experiment: Biodistribution of compound in rat feces at 360 min after intravenous administration; assay type: ADME, organism-based; details: in vivo, 6 h
Rattus norvegicus [5] = experiment: Biodistribution of compound in rat gonads at 180 min after intravenous administration; assay type: ADME, organism-based, Gonad; details: in vivo, 3 h; how it was run: as §1
Rattus norvegicus [6] = experiment: Biodistribution of compound in rat bone marrow at 90 min after intravenous administration; assay type: ADME, organism-based; details: in vivo, 1.5 h; how it was run: as §1
Rattus norvegicus [7] = experiment: Biodistribution of compound in rat kidney at 360 min after intravenous administration; assay type: ADME, organism-based; details: in vivo, 6 h; how it was run: as §1
Rattus norvegicus [8] = experiment: Biodistribution of compound in rat heart at 5 min after intravenous administration; assay type: ADME, organism-based; details: in vivo; how it was run: as §1
Rattus norvegicus [9] = experiment: Biodistribution of compound in rat bone marrow at 180 min after intravenous administration; assay type: ADME, organism-based; details: in vivo, 3 h; how it was run: as §1
Rattus norvegicus [10] = experiment: Biodistribution of compound in rat lungs at 360 min after intravenous administration; assay type: ADME, organism-based, Lung; details: in vivo, 6 h; how it was run: as §2
Rattus norvegicus [11] = experiment: Biodistribution of compound in rat lungs at 1440 min after intravenous administration; assay type: ADME, organism-based, Lung; details: in vivo, 24 h; how it was run: as §2
Rattus norvegicus [12] = experiment: Biodistribution of compound in rat liver after 5 min of administration.; assay type: ADME, organism-based; details: in vivo
How it was run: (§3)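 Female Sprague-Dawley rats (150–200 g) received the complex in normal saline (~12.5 μCi/mL) through a lateral tail vein at ~25 μCi/kg. Rats were killed by cervical dislocation 5 min after injection. Tissues were washed with saline, blotted, weighed and γ-counted to give percent injected dose/g tissue.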

Rattus norvegicus [13] = experiment: Biodistribution of compound in rat bone at 360 min after intravenous administration; assay type: ADME, organism-based, Bone element; details: in vivo, 6 h; how it was run: as §1
Rattus norvegicus [14] = experiment: Biodistribution of compound in rat blood at 1440 min after intravenous administration; assay type: ADME, organism-based; details: in vivo, 24 h; how it was run: as §1
Rattus norvegicus [15] = experiment: Biodistribution of compound in rat blood at 45 min after intravenous administration; assay type: ADME, organism-based; details: in vivo, 0.75 h; how it was run: as §1
Rattus norvegicus [16] = experiment: Biodistribution of compound in rat bone marrow at 5 min after intravenous administration; assay type: ADME, organism-based; details: in vivo; how it was run: as §1
Rattus norvegicus [17] = experiment: Biodistribution of compound in rat kidney at 45 min after intravenous administration; assay type: ADME, organism-based; details: in vivo, 0.75 h; how it was run: as §1
Rattus norvegicus [18] = experiment: Biodistribution of compound in rat bone at 5 min after intravenous administration; assay type: ADME, organism-based, Bone element; details: in vivo; how it was run: as §1
Rattus norvegicus [19] = experiment: Biodistribution of compound in rat gonads at 5 min after intravenous administration; assay type: ADME, organism-based, Gonad; details: in vivo; how it was run: as §1
Rattus norvegicus [20] = experiment: Biodistribution of compound in rat heart at 1440 min after intravenous administration; assay type: ADME, organism-based; details: in vivo, 24 h; how it was run: as §1
Rattus norvegicus [21] = experiment: Biodistribution of compound in rat liver at 1440 min after intravenous administration; assay type: ADME, organism-based; details: in vivo, 24 h; how it was run: as §1
Rattus norvegicus [22] = experiment: Biodistribution of compound in rat gonads at 1440 min after intravenous administration; assay type: ADME, organism-based, Gonad; details: in vivo, 24 h; how it was run: as §1
Rattus norvegicus [23] = experiment: Biodistribution of compound in rat urine at 360 min after intravenous administration; assay type: ADME, organism-based; details: in vivo, 6 h; how it was run: as §2
Rattus norvegicus [24] = experiment: Biodistribution of compound in rat eye at 180 min after intravenous administration; assay type: ADME, organism-based; details: in vivo, 3 h; how it was run: as §1
Rattus norvegicus [25] = experiment: Biodistribution of compound in rat gonads at 360 min after intravenous administration; assay type: ADME, organism-based, Gonad; details: in vivo, 6 h; how it was run: as §1
Rattus norvegicus [26] = experiment: Biodistribution of compound in rat heart after 5 min of administration.; assay type: ADME, organism-based; details: in vivo; how it was run: as §3
Rattus norvegicus [27] = experiment: Biodistribution of compound in rat muscle at 5 min after intravenous administration; assay type: ADME, organism-based, Muscle tissue; details: in vivo; how it was run: as §2
Rattus norvegicus [28] = experiment: Biodistribution of compound in rat feces at 1440 min after intravenous administration; assay type: ADME, organism-based; details: in vivo, 24 h
Rattus norvegicus [29] = experiment: Biodistribution of compound in rat muscle at 180 min after intravenous administration; assay type: ADME, organism-based, Muscle tissue; details: in vivo, 3 h; how it was run: as §2
Rattus norvegicus [30] = experiment: Biodistribution of compound in rat blood at 90 min after intravenous administration; assay type: ADME, organism-based; details: in vivo, 1.5 h; how it was run: as §1
Rattus norvegicus [31] = experiment: Biodistribution of compound in rat muscle at 1440 min after intravenous administration; assay type: ADME, organism-based, Muscle tissue; details: in vivo, 24 h; how it was run: as §2
Rattus norvegicus [32] = experiment: Biodistribution of compound in rat kidney at 5 min after intravenous administration; assay type: ADME, organism-based; details: in vivo; how it was run: as §1
Rattus norvegicus [33] = experiment: Biodistribution of compound in rat lungs at 45 min after intravenous administration; assay type: ADME, organism-based, Lung; details: in vivo, 0.75 h; how it was run: as §2
Rattus norvegicus [34] = experiment: Biodistribution of compound in rat liver at 90 min after intravenous administration; assay type: ADME, organism-based; details: in vivo, 1.5 h; how it was run: as §2
Rattus norvegicus [35] = experiment: Biodistribution of compound in rat eye at 1440 min after intravenous administration; assay type: ADME, organism-based; details: in vivo, 24 h; how it was run: as §1
Rattus norvegicus [36] = experiment: Biodistribution of compound in rat liver at 360 min after intravenous administration; assay type: ADME, organism-based; details: in vivo, 6 h; how it was run: as §2

Substance: Bis(1,2,3,5-tetramethylbenzene)technetium
- Dose/g (Rattus norvegicus [1]): 3.5 % dose/organ
- Dose/g (Rattus norvegicus [2]): 0.022 % dose
- Dose/g (Rattus norvegicus [3]): 31 % dose/organ
- Dose/g (Rattus norvegicus [4]): 0.3 % dose
- Dose/g (Rattus norvegicus [5]): 0.58 % dose
- Dose/g (Rattus norvegicus [6]): 0.28 % dose/organ
- Dose/g (Rattus norvegicus [7]): 1.5 % dose
- Dose/g (Rattus norvegicus [8]): 2.51 % dose
- Dose/g (Rattus norvegicus [9]): 0.2 % dose/organ
- Dose/g (Rattus norvegicus [10]): 0.7 % dose/organ
- Dose/g (Rattus norvegicus [11]): 0.18 % dose/organ
- Dose/g (Rattus norvegicus [12]): 0.67%
- Dose/g (Rattus norvegicus [13]): 1.4 % dose
- Dose/ml (Rattus norvegicus [14]): 0.07 % dose
- Dose/ml (Rattus norvegicus [15]): 0.51 % dose
- Dose/g (Rattus norvegicus [16]): 0.43 % dose/organ
- Dose/g (Rattus norvegicus [17]): 5.4 % dose
- Dose/g (Rattus norvegicus [18]): 3.8 % dose/organ
- Dose/g (Rattus norvegicus [19]): 0.099 % dose
- Dose/g (Rattus norvegicus [20]): 1.27 % dose
- Dose/g (Rattus norvegicus [21]): 0.2 % dose/organ
- Dose/g (Rattus norvegicus [22]): 0.019 % dose
- Dose/ml (Rattus norvegicus [23]): 11 % dose
- Dose/g (Rattus norvegicus [24]): 0.02 % dose
- Dose/g (Rattus norvegicus [25]): 0.039 % dose
- Dose/g (Rattus norvegicus [26]): 3.4%
- Dose/g (Rattus norvegicus [27]): 44 % dose/organ
- Dose/g (Rattus norvegicus [28]): 30 % dose
- Dose/g (Rattus norvegicus [29]): 44 % dose/organ
- Dose/ml (Rattus norvegicus [30]): 0.3 % dose
- Dose/g (Rattus norvegicus [31]): 56 % dose/organ
- Dose/g (Rattus norvegicus [32]): 7.1 % dose
- Dose/g (Rattus norvegicus [33]): 1.5 % dose/organ
- Dose/g (Rattus norvegicus [34]): 2.5 % dose/organ
- Dose/g (Rattus norvegicus [35]): 0.01 % dose/organ
- Dose/g (Rattus norvegicus [36]): 0.9 % dose/organ
